What was measured:
Klebsiella pneumoniae [1] = assay: Inhibition of Klebsiella pneumoniae OXA-48 pre-incubated with enzyme for 5 mins before nitrocefin substrate addition by colorimetric assay
Klebsiella pneumoniae [2] = assay: Inhibition of Klebsiella pneumoniae CTX-M-15 pre-incubated with enzyme for 5 mins before nitrocefin substrate addition by colorimetric assay
[3] = Inhibition of Enterobacter cloacae KPC-2 pre-incubated with enzyme for 5 mins before nitrocefin substrate addition by colorimetric assay
[4] = Hydrolytic solution stability in pH 7.4 aqueous phosphate buffer at 37 degC by HPLC-UV method; assay type: physicochemical
Procedure, shortened: (§1)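 Compound held in aqueous phosphate buffer, pH 7.4, at 37 °C or 70 °C. Hydrolytic stability is reported as half-life in hours.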

[5] = Inhibition of Pseudomonas aeruginosa AmpC pre-incubated with enzyme for 5 mins before nitrocefin substrate addition by colorimetric assay
[6] = Hydrolytic solution stability in pH 7.4 aqueous phosphate buffer at 70 degC by HPLC-UV method; assay type: physicochemical; procedure, shortened: as §1

IC50 (Klebsiella pneumoniae [1]) [µM]	IC50 (Klebsiella pneumoniae [2]) [µM]	IC50 [3] [µM]	half-life [4] [h]	IC50 [5] [µM]	half-life [6] [h]	Structure (SMILES)
1.3	0.14	0.85	112	4.5	8.2	NC(=O)[C@@H]1[C@@H]2C[C@@H]2[C@@H]2CN1C(=O)N2OS(=O)(=O)[O-].[Na+]
28	0.48	6.7		2	> 264	NC(=O)[C@@H]1[C@H]2C[C@H]2[C@@H]2CN1C(=O)N2OS(=O)(=O)[O-].[Na+]

Structure (SMILES)	IC50 (Klebsiella pneumoniae [1]) [µM]	IC50 (Klebsiella pneumoniae [2]) [µM]	IC50 [3] [µM]	half-life [4] [h]	IC50 [5] [µM]	half-life [6] [h]
C[C@]1(Cn2ccnn2)[C@H](C(=O)O)N2C(=O)C[C@H]2S1(=O)=O [TAZOBACTAM]	3.6	< 0.007	39		3.4	7.7

Reference: ChEMBL document CHEMBL3352796, “Enantioselective Synthesis and Profiling of Two Novel Diazabicyclooctanone β-Lactamase Inhibitors” (ACS Med Chem Lett, 2014)
